The text below walks through data of ChEMBL document CHEMBL3351961, “In vitro antitumor activity evaluation of some 1,2,4-triazine derivatives bearing piperazine amide moiety against breast cancer cells” (Bioorg Med Chem, 2014).

The source made the active and inactive calls. The rule behind the calls is not given here.

The nature of experiment [1]: Cytotoxicity against mouse NIH/3T3 cells after 24 hrs by MTT assay. Type of experiment: cell-based. The note with it: NIH3T3, 24 h, in the assay text read “XTT assay” for “MTT assay”. The method in brief:
(§1)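 Cells grown in RPMI with fetal calf serum, penicillin/streptomycin, 37 °C, 5% CO2. Seeded 2 × 10^4 cells/well, then 24 h. Medium replaced with compound at 3.9–500 µg/ml (DMSO stocks diluted in medium, final DMSO under 0.1%). XTT read-out of mitochondrial activity: 3 h at 37 °C, OD 480 nm (reference 680 nm). IC50 by non-linear regression; duplicate experiments; cisplatin positive control.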
In general terms: Tetrazolium dyes change colour on reduction, which living cells bring about.

In experiment [2] the test system is MCF7. Kind of experiment: Cytotoxicity against human MCF7 cells after 24 hrs by MTT assay. The following applies: MCF7, 24 h, in the assay text read “XTT assay” for “MTT assay”. The format is functional, cell-based. The method, boiled down: as §1
Experiment [3] deals with MCF7. Kind of experiment: Induction of apoptosis in human MCF7 cells assessed as viable cells level at cytotoxic IC50 level after 24 hrs by Annexin V/PI dual staining based flow cytometry (reference value: 94.36 %). Type of experiment: functional. (Flow cytometry measures light scatter and fluorescence of single cells or particles in a stream.)
In experiment [4] the test system is MCF7. Kind of experiment: Induction of apoptosis in human MCF7 cells assessed as necrotic cells level at cytotoxic IC50 level after 24 hrs by Annexin V/PI dual staining based flow cytometry (reference value: 3.66 %). The format is functional.
Experiment [5] deals with MCF7. As to the kind of experiment: Induction of apoptosis in human MCF7 cells assessed as late apoptotic cells level at cytotoxic IC50 level after 24 hrs by Annexin V/PI dual staining based flow cytometry (reference value: 1.52 %). The format is functional.
Experiment [6] has as its system MCF7. Kind of experiment: Induction of apoptosis in human MCF7 cells assessed as early apoptotic cells level at cytotoxic IC50 level after 24 hrs by Annexin V/PI dual staining based flow cytometry (reference value: 0.46%). Type of experiment: functional.
Experiment [7] relates to MCF7. As to the kind of experiment: Inhibition of DNA synthesis in human MCF7 cells at 2 times cytotoxic IC50 level after 48 hrs by 5-bromo-20-deoxy-uridine incorporation method. Type of experiment: functional. The method, boiled down:
(§2)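 BrdU ELISA on MCF-7 seeded at 2 × 10^4 cells/well. Compounds given at IC50/2, IC50 and 2 × IC50 (from the XTT assay) for 24 h or 48 h. BrdU added for 2 h at 37 °C, then anti-BrdU-POD for 90 min, three PBS washes and colorimetric substrate. Untreated control absorbance set as 0% inhibition. Means of two independent experiments ± SD of four wells; cisplatin positive control.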

The test system of experiment [8] is MCF7. As to the kind of experiment: Inhibition of DNA synthesis in human MCF7 cells at cytotoxic IC50 level after 48 hrs by 5-bromo-20-deoxy-uridine incorporation method. The format is functional. The method in brief:
as §2

Experiment [9] has as its system MCF7. Kind of experiment: Inhibition of DNA synthesis in human MCF7 cells at 0.5 times cytotoxic IC50 level after 48 hrs by 5-bromo-20-deoxy-uridine incorporation method. The format is functional. The method in brief: as §2
Experiment [10] concerns MCF7. As to the kind of experiment: Inhibition of DNA synthesis in human MCF7 cells at 0.5 times cytotoxic IC50 level after 24 hrs by 5-bromo-20-deoxy-uridine incorporation method. Type of experiment: functional. The method, boiled down: as §2
Experiment [11] deals with MCF7. As to the kind of experiment: Inhibition of DNA synthesis in human MCF7 cells at cytotoxic IC50 level after 24 hrs by 5-bromo-20-deoxy-uridine incorporation method. The format is functional. The method in brief:
as §2

Experiment [12] relates to MCF7. Kind of experiment: Inhibition of DNA synthesis in human MCF7 cells at 2 times cytotoxic IC50 level after 24 hrs by 5-bromo-20-deoxy-uridine incorporation method. The format is functional. The method, boiled down:
as §2

Experiment [13] concerns MCF7. As to the kind of experiment: Inhibition of DNA synthesis in human MCF7 cells at 22.09 ug/ml after 48 hrs by 5-bromo-20-deoxy-uridine incorporation method. Type of experiment: functional. The note with it: MCF7, 48 h. The method, boiled down:
(§3)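 MCF-7 seeded at 2 × 10^4 cells/well and exposed to compound for 48 h at the stated concentration. BrdU added for 2 h at 37 °C, then anti-BrdU-POD for 90 min, PBS washes and colorimetric substrate. Inhibition taken relative to untreated control absorbance (set as 0%). Means of two independent experiments ± SD of four wells.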

The subject of experiment [14] is MCF7. As to the kind of experiment: Inhibition of DNA synthesis in human MCF7 cells at 44.18 ug/ml after 48 hrs by 5-bromo-20-deoxy-uridine incorporation method. The note with it: MCF7, 48 h. Type of experiment: functional. The method in brief:
as §3

A word on the IC50: it is the concentration needed to halve the response being measured. Read a low IC50 as higher potency. For `COc1ccc(-c2nnc(N3CCN(C(=O)CN4CCN(c5ccc([N+](=O)[O-])cc5)CC4)CC3)nc2-c2ccc(OC)cc2)cc1`, the IC50 in [1] and in [2] was greater than 801 µM throughout.
For `O=C(CN1CCN(c2ccccc2)CC1)N1CCN(c2nnc(-c3ccc(Cl)cc3)c(-c3ccc(Cl)cc3)n2)CC1`, the IC50 in [1] and in experiment [2] was greater than 850 µM each time.
Consider `COc1cccc(N2CCN(CC(=O)N3CCN(c4nnc(-c5ccccc5)c(-c5ccccc5)n4)CC3)CC2)c1`, for which the half-inhibitory concentration (IC50) was 361 µM in experiment [1] and greater than 911 µM in experiment [2].
Consider `O=C(CN1CCN(c2ccccc2Cl)CC1)N1CCN(c2nnc(-c3ccc(Cl)cc3)c(-c3ccc(Cl)cc3)n2)CC1`, for which the IC50 in experiment [1] is greater than 803 µM; in experiment [2], 396 µM.
As to `Cc1ccc(-c2nnc(N3CCN(C(=O)CN4CCN(c5ccccc5Cl)CC4)CC3)nc2-c2ccc(C)cc2)cc1`, the values for the IC50 in [1] and in [2] were greater than 859 µM and 859 µM, respectively.
On to `COc1ccc(-c2nnc(N3CCN(C(=O)CN4CCN(c5ccc(OC)cc5)CC4)CC3)nc2-c2ccc(OC)cc2)cc1`, for which the 50% inhibitory concentration (IC50) in experiment [1] and in experiment [2] was greater than 821 µM throughout.
`COc1ccc(N2CCN(CC(=O)N3CCN(c4nnc(-c5ccccc5)c(-c5ccccc5)n4)CC3)CC2)cc1`: the IC50 in [1] and in experiment [2] was greater than 911 µM throughout.
In the case of `O=C(CN1CCN(c2ccccc2Cl)CC1)N1CCN(c2nnc(-c3ccccc3)c(-c3ccccc3)n2)CC1`, the 50% inhibitory concentration (IC50) was determined as 350 µM in experiment [1] and 263 µM in experiment [2].
The corresponding values for `O=C(CN1CCN(c2ccc([N+](=O)[O-])cc2)CC1)N1CCN(c2nnc(-c3ccc(Cl)cc3)c(-c3ccc(Cl)cc3)n2)CC1` are greater than 790 µM and greater than 790 µM.
The like results for `Cc1ccc(-c2nnc(N3CCN(C(=O)CN4CCN(c5ccc(Cl)cc5)CC4)CC3)nc2-c2ccc(C)cc2)cc1` were, in that order, 567 µM and 660 µM.
Regarding `COc1cccc(N2CCN(CC(=O)N3CCN(c4nnc(-c5ccc(Cl)cc5)c(-c5ccc(Cl)cc5)n4)CC3)CC2)c1`, the Activity was 71.3% in experiment [3], 24.5% in experiment [4], 3.3% in experiment [5] and 0.9% in experiment [6]. The half-inhibitory concentration (IC50) was determined as 202 µM in experiment [1] and 149 µM in experiment [2].
As to `O=C(CN1CCN(c2ccc(Cl)cc2)CC1)N1CCN(c2nnc(-c3ccc(Cl)cc3)c(-c3ccc(Cl)cc3)n2)CC1`, the IC50 in experiment [1] and in experiment [2] was greater than 803 µM each time.
For `COc1cccc(N2CCN(CC(=O)N3CCN(c4nnc(-c5ccc(C)cc5)c(-c5ccc(C)cc5)n4)CC3)CC2)c1`, the concentration for half-maximal inhibition (IC50) in [1] is greater than 866 µM; in [2] it was 867 µM.
The corresponding values for `O=C(CN1CCN(c2ccc([N+](=O)[O-])cc2)CC1)N1CCN(c2nnc(-c3ccccc3)c(-c3ccccc3)n2)CC1` are greater than 886 µM and greater than 886 µM.
Take `Cc1ccc(-c2nnc(N3CCN(C(=O)CN4CCN(c5cccc(Cl)c5)CC4)CC3)nc2-c2ccc(C)cc2)cc1`: the half-inhibitory concentration (IC50) amounted to 859 µM in experiment [1] and 797 µM in experiment [2].
`COc1ccc(-c2nnc(N3CCN(C(=O)CN4CCN(c5ccccc5Cl)CC4)CC3)nc2-c2ccc(OC)cc2)cc1`: the IC50 in [1] and in experiment [2] was greater than 814 µM in each case.
Take `Cc1ccc(-c2nnc(N3CCN(C(=O)CN4CCN(c5ccccc5)CC4)CC3)nc2-c2ccc(C)cc2)cc1`: the half-maximal inhibitory concentration (IC50) is greater than 914 µM in experiment [1] and 914 µM in experiment [2].
The like results for `COc1ccc(-c2nnc(N3CCN(C(=O)CN4CCN(c5ccccc5OC)CC4)CC3)nc2-c2ccc(OC)cc2)cc1` were, in that order, greater than 821 µM and greater than 821 µM.
The corresponding values for `COc1ccc(-c2nnc(N3CCN(C(=O)CN4CCN(c5cccc(Cl)c5)CC4)CC3)nc2-c2ccc(OC)cc2)cc1` are greater than 814 µM and greater than 814 µM.
Turning to `COc1ccc(N2CCN(CC(=O)N3CCN(c4nnc(-c5ccc(Cl)cc5)c(-c5ccc(Cl)cc5)n4)CC3)CC2)cc1`, the half-inhibitory concentration (IC50) in [1] and in [2] was greater than 809 µM in each case.
In the case of `COc1ccccc1N1CCN(CC(=O)N2CCN(c3nnc(-c4ccc(Cl)cc4)c(-c4ccc(Cl)cc4)n3)CC2)CC1`, the IC50 in experiment [1] turned out to be 404 µM; in experiment [2], 330 µM.
The like results for `O=C(CN1CCN(c2ccccc2)CC1)N1CCN(c2nnc(-c3ccccc3)c(-c3ccccc3)n2)CC1` were, in that order, greater than 963 µM and greater than 963 µM.
As to `O=C(CN1CCN(c2ccc(Cl)cc2)CC1)N1CCN(c2nnc(-c3ccccc3)c(-c3ccccc3)n2)CC1`, the Activity in [3] amounted to 76.4%; in experiment [4] it was 11.2%; in [5], 10.3%; in experiment [6], 2.1%. The figures for the “inhibition (INH)” value in experiment [7], in experiment [8] and in experiment [9] were 62.34%, 52.05% and 24.98%, respectively. Further, the IC50 in experiment [1] worked out at 113 µM; in [2], 56.3 µM.
Turning to `O=C(CN1CCN(c2cccc(Cl)c2)CC1)N1CCN(c2nnc(-c3ccc(Cl)cc3)c(-c3ccc(Cl)cc3)n2)CC1`, the concentration for half-maximal inhibition (IC50) in experiment [1] and in experiment [2] was greater than 803 µM each time.
As to `COc1ccc(-c2nnc(N3CCN(C(=O)CN4CCN(c5ccc(Cl)cc5)CC4)CC3)nc2-c2ccc(OC)cc2)cc1`, the half-maximal inhibitory concentration (IC50) in experiment [1] was greater than 814 µM; in [2], 607 µM.
Take `Cc1ccc(-c2nnc(N3CCN(C(=O)CN4CCN(c5ccc([N+](=O)[O-])cc5)CC4)CC3)nc2-c2ccc(C)cc2)cc1`: the results for the concentration for half-maximal inhibition (IC50) in experiment [1] and in [2] were greater than 845 µM and 845 µM, respectively.
The corresponding values for `COc1ccc(-c2nnc(N3CCN(C(=O)CN4CCN(c5cccc(OC)c5)CC4)CC3)nc2-c2ccc(OC)cc2)cc1` are greater than 821 µM and greater than 821 µM.
`O=C(CN1CCN(c2cccc(Cl)c2)CC1)N1CCN(c2nnc(-c3ccccc3)c(-c3ccccc3)n2)CC1`: the Activity in experiment [3] is recorded as 76.9%; in experiment [4], 11.5%; in [5] it was 9.4%; in [6], 2.2%. For the same molecule, the “inhibition (INH)” value in [7] is listed as 70.18%; in experiment [8], 61.16%; in experiment [10], 26.06%; in experiment [9], 56.59%; in [11], 31.36%; in experiment [12], 41.48%. Also, the IC50 was found to be 178 µM in [1] and 56.3 µM in experiment [2].
As to `COc1ccc(-c2nnc(N3CCN(C(=O)CN4CCN(c5ccccc5)CC4)CC3)nc2-c2ccc(OC)cc2)cc1`, the half-inhibitory concentration (IC50) in experiment [1] and in [2] was greater than 864 µM in each case.
By inhibition is commonly meant the change of the read-out against control, counted positive when it falls. With `COc1ccccc1N1CCN(CC(=O)N2CCN(c3nnc(-c4ccccc4)c(-c4ccccc4)n3)CC2)CC1`, the Activity in experiment [3] turned out to be 82.5%; in [4], 17.1%; in [5], 0.4%; in experiment [6], 0%. For the same molecule, the inhibition result in experiment [7], in experiment [8] and in [9] was “Active” each time. The half-maximal inhibitory concentration (IC50) in experiment [1] worked out at 444 µM; in experiment [2] it was 167 µM. The “inhibition (INH)” value in [10] came out at 22.44%; in experiment [11] it was 76.35%; in experiment [12], 81.61%.
In the case of `COc1ccccc1N1CCN(CC(=O)N2CCN(c3nnc(-c4ccc(C)cc4)c(-c4ccc(C)cc4)n3)CC2)CC1`, the Activity came to 63.4% in experiment [3], 28.2% in [4], 5.8% in experiment [5] and 2.6% in experiment [6]. Besides, the values for the IC50 in experiment [1] and in [2] were 133 µM and 59.4 µM, respectively. In addition, the inhibition at 22.09 µg/mL in [13] was 78.5%. The molecule further had an inhibition at 44.18 µg/mL in experiment [14] of 78.7%.
